Activity calls are given as the source filed them. No cut-off for these calls is given here.
Legend:
[1] = biological target: T1, Toll-like receptor 9 (Homo sapiens) (UniProt Q9NR96); assay: Induction of TLR9-mediated immune stimulation in human PBMC assessed as RANTES production at 10 ug/ml after 24 hrs by luminex multiplex assay (RVb = 0.05 +/- 0.04 ng/ml)
T1 sequence (whole entry): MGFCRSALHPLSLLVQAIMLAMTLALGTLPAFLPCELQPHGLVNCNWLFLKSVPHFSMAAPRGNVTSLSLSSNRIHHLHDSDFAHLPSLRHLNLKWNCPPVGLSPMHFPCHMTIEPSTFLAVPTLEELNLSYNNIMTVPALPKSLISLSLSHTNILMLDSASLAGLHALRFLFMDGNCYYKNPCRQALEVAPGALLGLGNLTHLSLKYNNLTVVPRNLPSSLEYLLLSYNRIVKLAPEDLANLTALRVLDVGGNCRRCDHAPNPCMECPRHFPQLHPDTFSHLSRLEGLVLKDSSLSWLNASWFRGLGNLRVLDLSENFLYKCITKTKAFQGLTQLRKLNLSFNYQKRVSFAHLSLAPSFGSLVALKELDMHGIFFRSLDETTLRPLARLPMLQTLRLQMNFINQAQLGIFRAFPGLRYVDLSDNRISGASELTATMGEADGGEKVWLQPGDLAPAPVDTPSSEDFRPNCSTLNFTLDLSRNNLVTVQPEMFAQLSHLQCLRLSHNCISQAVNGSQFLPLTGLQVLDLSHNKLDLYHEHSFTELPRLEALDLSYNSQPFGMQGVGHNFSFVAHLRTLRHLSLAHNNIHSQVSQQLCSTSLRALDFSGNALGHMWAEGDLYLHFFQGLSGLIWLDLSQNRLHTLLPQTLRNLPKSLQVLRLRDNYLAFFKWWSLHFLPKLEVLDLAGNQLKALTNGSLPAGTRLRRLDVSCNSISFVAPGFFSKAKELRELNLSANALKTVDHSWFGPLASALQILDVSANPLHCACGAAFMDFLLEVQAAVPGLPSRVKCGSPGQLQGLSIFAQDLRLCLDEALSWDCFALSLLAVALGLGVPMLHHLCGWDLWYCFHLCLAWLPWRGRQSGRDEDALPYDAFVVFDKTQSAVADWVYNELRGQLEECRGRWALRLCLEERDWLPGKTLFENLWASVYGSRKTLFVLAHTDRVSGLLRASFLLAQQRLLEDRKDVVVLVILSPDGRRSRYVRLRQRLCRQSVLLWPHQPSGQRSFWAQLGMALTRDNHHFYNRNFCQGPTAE

[2] = biological target: T1, Toll-like receptor 9 (Homo sapiens); assay: Induction of TLR9-mediated immune stimulation in human PBMC assessed as IL2R production at 2 ug/ml after 24 hrs by luminex multiplex assay (RVb = 0.02 +/- 0.01 ng/ml)
[3] = biological target: T1, Toll-like receptor 9 (Homo sapiens); assay: Induction of TLR9-mediated immune stimulation in human PBMC assessed as MIP1alpha production at 2 ug/ml after 24 hrs by luminex multiplex assay (RVb = 0.01 ng/ml)
[4] = biological target: T2, Toll-like receptor 9 (Mus musculus) (UniProt Q9EQU3); assay: Induction of TLR9-mediated IL6 production in C57BL/6 mouse spleen cells after 24 hrs by ELISA; format: cell-based
T2 sequence (whole entry): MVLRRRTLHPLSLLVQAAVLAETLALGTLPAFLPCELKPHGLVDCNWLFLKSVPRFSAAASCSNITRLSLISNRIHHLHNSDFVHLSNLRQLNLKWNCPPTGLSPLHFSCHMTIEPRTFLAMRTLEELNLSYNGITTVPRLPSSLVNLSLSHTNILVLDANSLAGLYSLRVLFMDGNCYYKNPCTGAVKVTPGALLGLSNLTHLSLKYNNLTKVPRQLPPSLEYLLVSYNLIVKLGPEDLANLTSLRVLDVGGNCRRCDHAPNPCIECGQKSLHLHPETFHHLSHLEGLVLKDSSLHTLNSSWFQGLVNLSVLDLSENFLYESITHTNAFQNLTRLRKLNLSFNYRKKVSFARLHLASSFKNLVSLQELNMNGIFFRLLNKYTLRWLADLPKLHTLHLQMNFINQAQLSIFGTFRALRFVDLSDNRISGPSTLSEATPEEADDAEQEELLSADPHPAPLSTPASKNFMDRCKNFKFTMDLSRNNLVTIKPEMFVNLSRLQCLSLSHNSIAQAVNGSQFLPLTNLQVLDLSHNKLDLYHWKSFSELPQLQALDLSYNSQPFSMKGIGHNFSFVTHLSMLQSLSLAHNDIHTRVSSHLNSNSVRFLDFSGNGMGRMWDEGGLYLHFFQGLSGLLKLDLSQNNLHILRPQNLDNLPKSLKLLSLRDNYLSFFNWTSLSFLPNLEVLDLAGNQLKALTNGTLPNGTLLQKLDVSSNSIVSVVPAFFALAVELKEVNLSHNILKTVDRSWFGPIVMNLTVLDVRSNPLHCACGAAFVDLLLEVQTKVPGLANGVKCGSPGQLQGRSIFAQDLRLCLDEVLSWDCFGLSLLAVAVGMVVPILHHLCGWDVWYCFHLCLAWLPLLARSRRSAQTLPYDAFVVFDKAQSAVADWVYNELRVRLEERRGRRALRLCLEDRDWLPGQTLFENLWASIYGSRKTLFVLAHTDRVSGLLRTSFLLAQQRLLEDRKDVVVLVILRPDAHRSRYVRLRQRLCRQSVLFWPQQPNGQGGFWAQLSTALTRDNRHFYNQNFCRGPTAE
Outline: (§1)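 C57BL/6 mouse spleen cells were cultured with agonists at 0.1, 0.3, 1, 3 and 10 μg/mL for 24 h. Secreted IL-12 and IL-6 in the supernatants were measured by ELISA. Values are averages of triplicate wells from one representative of at least two independent experiments.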

[5] = biological target: T1, Toll-like receptor 9 (Homo sapiens); assay: Induction of TLR9-mediated immune stimulation in human PBMC assessed as IL12 production at 2 ug/ml after 24 hrs by luminex multiplex assay (RVb = 0.00 ng/ml)
[6] = biological target: T1, Toll-like receptor 9 (Homo sapiens); assay: Induction of TLR9-mediated immune stimulation in human PBMC assessed as IL1Ralpha production at 2 ug/ml after 24 hrs by luminex multiplex assay (RVb = 0.12 +/- 0.03 ng/ml)
[7] = biological target: T1, Toll-like receptor 9 (Homo sapiens); assay: Induction of TLR9-mediated immune stimulation in human PBMC assessed as MIP1beta production at 2 ug/ml after 24 hrs by luminex multiplex assay (RVb = 0.03 +/- 0.02 ng/ml)
[8] = biological target: T1, Toll-like receptor 9 (Homo sapiens); assay: Induction of TLR9-mediated immune stimulation in human PBMC assessed as MIP1beta production at 10 ug/ml after 24 hrs by luminex multiplex assay (RVb = 0.03 +/- 0.02 ng/ml)
Mus musculus = assay: Immunostimulatory activity in C57BL/6 mouse assessed as increase in serum IL12 level at 1 mg/kg, sc after 2 hrs by ELISA; format: functional, organism-based; set-up: dose 1 mg/kg
Outline: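 Female C57BL/6 mice (n=3) received a single subcutaneous agonist dose of 1 mg/kg. Blood was taken by retro-orbital bleeding 2 h later, and serum IL-12 was measured by sandwich ELISA. Values are the mean of three mice ± SD.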

[9] = biological target: T2, Toll-like receptor 9 (Mus musculus); assay: Induction of TLR9-mediated IL12 production in C57BL/6 mouse spleen cells after 24 hrs by ELISA; format: cell-based; outline: as §1

`Cc1cn([C@H]2C[C@H](OCC[C@H](O)COP(=O)(S)O[C@H]3C[C@H](n4cc(C)c(=O)[nH]c4=O)O[C@@H]3COP(=O)(S)O[C@H]3[C@@H](O)[C@H](n4ccc(N)nc4=O)O[C@@H]3COP(=O)(S)O[C@H]3C[C@H](n4cc(C)c(=O)[nH]c4=O)O[C@@H]3COP(=O)(S)O[C@H]3C[C@H](n4cc(C)c(=O)[nH]c4=O)O[C@@H]3COP(=O)(S)O[C@H]3C[C@H](n4ccc5c(=O)[nH]c(N)nc54)O[C@@H]3COP(=O)(S)O[C@H]3[C@@H](O)[C@H](n4ccc(N)nc4=O)O[C@@H]3COP(=O)(S)O[C@H]3C[C@H](n4cc(C)c(=O)[nH]c4=O)O[C@@H]3COP(=O)(S)O[C@H]3[C@@H](O)[C@H](n4cnc5c(=O)[nH]c(N)nc54)O[C@@H]3COP(=O)(S)O[C@H]3C[C@H](n4cc(C)c(=O)[nH]c4=O)O[C@@H]3COP(=O)(S)O[C@H]3[C@@H](O)[C@H](n4ccc(N)nc4=O)O[C@@H]3COP(=O)(S)O[C@H]3C[C@H](n4cc(C)c(=O)[nH]c4=O)O[C@@H]3CO)[C@@H](COP(=O)(S)O[C@H]3[C@@H](O)[C@H](n4ccc(N)nc4=O)O[C@@H]3COP(=O)(S)O[C@H]3C[C@H](n4cc(C)c(=O)[nH]c4=O)O[C@@H]3COP(=O)(S)O[C@H]3C[C@H](n4cc(C)c(=O)[nH]c4=O)O[C@@H]3COP(=O)(S)O[C@H]3C[C@H](n4ccc5c(=O)[nH]c(N)nc54)O[C@@H]3COP(=O)(S)O[C@H]3[C@@H](O)[C@H](n4ccc(N)nc4=O)O[C@@H]3COP(=O)(S)O[C@H]3C[C@H](n4cc(C)c(=O)[nH]c4=O)O[C@@H]3COP(=O)(S)O[C@H]3[C@@H](O)[C@H](n4cnc5c(=O)[nH]c(N)nc54)O[C@@H]3COP(=O)(S)O[C@H]3C[C@H](n4cc(C)c(=O)[nH]c4=O)O[C@@H]3COP(=O)(S)O[C@H]3[C@@H](O)[C@H](n4ccc(N)nc4=O)O[C@@H]3COP(=O)(S)O[C@H]3C[C@H](n4cc(C)c(=O)[nH]c4=O)O[C@@H]3CO)O2)c(=O)[nH]c1=O` (stereo not given in full) was tested, and the Activity [1] was 0.98 ng/mL, the Activity [2] was 0.09 ng/mL and the Activity [3] was 0.16 ng/mL. For the same molecule, the Activity [4] was “Dose-dependent effect”, the Activity [5] was 0.16 ng/mL and the Activity [6] was 16.4 ng/mL. For the same molecule, the Activity [7] was 0.81 ng/mL, the Activity [8] was 1.76 ng/mL and the Activity (Mus musculus) was “Active”. The Activity [9] was “Dose-dependent effect”.

From ChEMBL document CHEMBL1157912, “Impact of nature and length of linker incorporated in agonists on toll-like receptor 9-mediated immune responses” (J Med Chem, 2010)
